Assay outcomes from PubChem BioAssay.
The list is not random: actives were taken first. Their share in the collection is about 2.3%.
PAX8 inh HTS: PAX8 transcriptional activity inhibition | RMG-I TPO-luciferase reporter, SteadyGlo, 24 h | inhibition, % at 12.6 µM | actives 1.2% (n = 360,000);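 active = mean replicate inhibition at least 60% with every replicate also reaching 60%; inconclusive = only one of the two criteria is met; inactive = mean below 60% and not all replicates reaching 60%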;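 also: luciferase light reporting Pax8 driven TPO promoter activity; plate controls were median of neutral control wells for no effect and mitoxantrone controls for full effect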
PGC1a acetyl inh: lowers PGC1a acetylation signal in U2OS cells. AlphaScreen anti-acetyl-lysine; with virally co-expressed GCN5 acetyltransferase. inhibition, % at 15.6 µM. actives 0.17% (n = 350,000). AID 651687;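 active = every replicate shows inhibition of at least 40%; inconclusive = mean inhibition at least 40% but some replicate below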;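 also: 0% = neutral control wells and 100% = positive control wells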
FN deposit inh: fibronectin deposition inhibition; AH1F fibroblasts, Alexa488-fibronectin deposition fluorescence, overnight; inhibition, % at 12.6 µM; actives 0.086% (n = 350,000); AID 743247;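 active = mean inhibition across replicates of 30% or more, regardless of how many single replicates reach that level; inconclusive = mean under 30% yet at least half of replicates reach 30%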;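 also: positive control wells lacked labelled fibronectin entirely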
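material = AH1F fibroblast monolayer depositing Alexa488-labelled fibronectin into matrix | amount = 10000 AH1F cells/well | buffer or medium = DMEM plus 2% serum, read in PBS | incubation = 1 h cell adhesion before compound, then overnight fibronectin incubation | detection = fluorescence at 485 nm excitation, 525 nm emission | evaluation = percent inhibition as loss of matrix-bound fibronectin fluorescence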
Env fusion inh: HIV envelope-mediated fusion inhibition | HeLa-JRFL Env/CEM21 cell fusion, luciferase | inhibition, % at 12.3 µM | actives 1.1% (n = 360,000);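 active = mean replicate inhibition score of at least 50 and every replicate individually at or above 50; inconclusive = only one of the two criteria met; inactive = mean below 50 and not all replicates reaching 50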;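 also: 0% = plate neutral controls and 100% = maraviroc near 300 nM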
EWS-Fli inh: blocks EWS/Fli oncoprotein-driven transcription. A673 NR0B1-luciferase reporter, viability-normalised. inhibition, % at 12.6 µM. actives 0.67% (n = 350,000). AID 651661;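 active = mean inhibition of at least 50% after viability correction, with every replicate also passing that limit; inconclusive = mean reaches 50% but only one of two replicates passes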;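 also: firefly luciferase signal divided by Alamar Blue viability fluorescence both relative to DMSO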
F508del corr: CFTR F508del correction in bronchial cells | CFBE cells, YFP halide quenching; stimulated with forskolin plus potentiator P3; % fluorescence drop versus neutral controls | activity (quench increase), % at 7.58 µM | actives 0.36% (n = 350,000) | AID 720511;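 active = mean added fluorescence quench of at least 8% versus neutral control, with both replicates also reaching 8%; inconclusive = only one of the mean or replicate conditions met; inactive = mean below 8% and not both replicates reaching 8%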;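 also: cells transiently co-express mutant CFTR-F508del with the halide-sensitive YFP; corrector assay measuring rescue of mutant channel to the surface after 24 h compound exposure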
* hit, by the source's call; i = inactive; ? = inconclusive; / = no result given; [ ] = remark or other dose.

SMILES	PAX8 inh HTS	PGC1a acetyl inh	FN deposit inh	Env fusion inh	EWS-Fli inh	F508del corr
COc1ccccc1Oc1ccc(S(=O)(=O)NCc2ccccn2)cc1	/	/	/	75.6*	/	/
COc1ccc(Cl)cc1S(=O)(=O)N1CCN=C1C	3.7	5.6	-2.3	34.4*	5.8	-0.4
COc1ccc(/C=C/c2cc(-c3ccc(C)cc3)o[n+]2C)cc1	/	-120.8	-5.7	134.2*	/	/
O=C(C[C@@H]1CC[C@@H]2[C@H](COC[C@H](O)CN2S(=O)(=O)c2cccc(Cl)c2)O1)NC1Cc2ccccc2C1	19.9	-8.4	-2.5	-5.1[16.7 µM]	-0.9	-0.9
Cc1nn(C(C)(C)C)c(C)c1/C=N/OC(=O)Nc1ccc(Cl)cc1	79.3*	-6.8	-5.0	27.5	87.1*	-0.4
COc1nc(-c2ccccc2)cc(-c2ccc3c(c2)OCO3)c1C#N	10.2	/	-12.9	-5.2	59.4*	17.3*
CN(C)CC#Cc1cccc(-c2nc(C(=O)O)cc3c2[C@H](CCO)N(S(=O)C(C)(C)C)C3)c1 (stereo partly specified)	-1.1	6.3	/	6.7[16.7 µM]	-4.1	-1.3
CC(=O)Nc1ccc(NS(=O)(=O)c2ccc(-c3cnc(C4CC4)o3)cc2)cc1	36.7	-6.7	-13.2	-6.6	/	-1.2
O=C(Nc1ccc(Cl)c(Cl)c1)N[C@@H]1CC[C@@H](CCn2cc(C3CC3)nn2)O[C@@H]1CO	-4.5	-4.8	-7.1	16.2[16.7 µM]	2.6	0.9
C[C@@H]1CN([C@@H](C)CO)C(=O)Cc2cc(NC(=O)NC3CCCCC3)ccc2O[C@H]1CN(C)CC1CCCCC1	67.2*	-21.1	/	-6.0[16.7 µM]	-2.0	0.0
COC(=O)C1=C(C)N(Cc2ccc(Cl)cc2)C(=S)NC1c1ccc(Br)cc1 (stereo unspecified)	14.3	/	2.3	55.7*	5.3	-0.7
COc1ccccc1N1CCN(C(=O)c2ccc(-c3ccc(Cl)cc3)o2)CC1	24.2	-3.3	19.9	-26.5	49.0	9.4*
O=C(CC(C(=O)c1ccccc1)c1ccccc1)c1ccccc1 (stereo unspecified)	/	/	4.4	17.1	-5.3	3.8
COc1ccccc1S(=O)(=O)N[C@H]1CC[C@@H](CC(=O)N2CCN(C)CC2)O[C@H]1CO	11.1	1.3	7.5	57.0*[16.7 µM]	4.0	-2.2
O=C(Nc1cccc(F)c1)N1CCCCN2[C@H](C1)[C@H](c1ccc(-c3ccncc3)cc1)[C@@H]2CO	-14.3	-2.8	/	/	-3.9	-1.0
Cc1cc[n+](CC(=O)c2ccc(NC(=O)c3ccccc3)cc2)c2ccccc12	79.6*	/	-11.2	4.8	21.8	1.2
O=C(c1ccc(Br)cc1)c1cc([N+](=O)[O-])ccc1N1CCCCC1	97.0*	-21.8	-2.7	-92.1	/	/
Cn1c(=O)c(N)c2c3c(c(Br)ccc31)C(=O)c1ccccc1-2	11.6	5.5	-16.0	-259.3	1.8	11.4*
C[C@H]1CN([C@@H](C)CO)C(=O)Cc2cc(NC(=O)Cc3cn(C)c4ccccc34)ccc2O[C@H]1CN(C)Cc1ccc(Oc2ccccc2)cc1	21.7	-3.5	/	-15.4[16.7 µM]	8.4	4.5
COc1ccc(C2=NOC(C(=O)NCc3ccc(F)cc3)C2)cc1OC (stereo unspecified)	/	-33.8	/	/	48.2	8.7*
COc1cccc(C2=CC(c3ccc(N(C)C)cc3)n3nnnc3N2)c1 (stereo unspecified)	/	-17.6	6.4	-21.8	/	/
O=C(Nc1ccccc1)N1C[C@H]2[C@@H](c3ccccc31)[C@H](CO)N2C(=O)c1ccccn1	-39.6	-0.5	/	/	4.8	11.4*
COc1ccccc1S(=O)(=O)N(C)C[C@H]1Oc2cc(C#CCC(C)C)ccc2S(=O)(=O)N([C@@H](C)CO)C[C@H]1C	/	-5.3	/	55.0*[16.7 µM]	21.7	1.8
C=CCn1c(COc2ccccc2)nnc1SCc1ccc(C#N)cc1	/	-8.6	/	/	/	/
CCCN1C[C@@H](C)[C@@H](OC)CN(C)C(=O)c2cc(NC(=O)COC)ccc2OC[C@H]1C	-4.2	14.3	3.7	-2.4[16.7 µM]	0.1	0.4
SMILES	PAX8 inh HTS	PGC1a acetyl inh	FN deposit inh	Env fusion inh	EWS-Fli inh	F508del corr
COc1ccc(N2C(=O)N3[C@H](c4ccc(Cl)cc4)[C@@H]4C(=O)N(C5CCCCC5)C(=O)[C@@H]4[C@]3(Cc3ccc(Cl)cc3)C2=O)cc1	-20.4	0.4	-2.3	87.7*	-15.6	2.5
Cc1ccc(S(=O)(=O)Nc2ccc3c(c2)CC(=O)N([C@@H](C)CO)C[C@@H](C)[C@H](CN(C)Cc2ccc(C(F)(F)F)cc2)O3)cc1	63.1*	-2.3	/	39.3[16.7 µM]	32.9	2.9
CN1c2ccc(-c3ccc(F)cc3)cc2[C@H]2[C@H](CCN2S(=O)(=O)c2ccc(F)cc2)[C@@H]1CO	40.8	11.0	-51.3	/	55.0*	?
Cc1cccc(C(=O)OCC(=O)NCc2cccs2)c1	-0.4	-9.4	8.8	7.4	5.9	-0.7
O=C(C[C@@H]1C=C[C@@H](NS(=O)(=O)c2ccccc2)[C@@H](CO)O1)N1CCc2ccccc2C1	5.0	-1.7	/	7.2[16.7 µM]	-7.0	1.1
Cc1cccc(N2C(=O)c3cccc4c(N5CCCCC5)c([N+](=O)[O-])cc(c34)C2=O)c1C	-8.5	7.5	5.5	7.0	/	/
O=C(C[C@@H]1C[C@H]2c3cc(NC(=O)NC4CCCC4)ccc3O[C@H]2[C@@H](CO)O1)NC1CCCC1	-4.8	-1.7	-1.1	-21.1[16.7 µM]	-0.1	0.8
C=CCn1c(COc2ccc(Cl)cc2)nnc1SCC(=O)Nc1ccc(S(N)(=O)=O)cc1	63.6*	0.2	2.1	/	-6.6	-1.2
CN(C)CC#Cc1ccc([C@H]2[C@@H](CO)N3CCCCN(C(=O)C4CCCC4)C[C@@H]23)cc1	-8.8	-1.3	/	/	-2.4	2.5
COc1ccc(S(=O)(=O)N(C)C[C@@H]2Oc3ccc(NC(=O)Cc4cn(C)c5ccccc45)cc3CC(=O)N([C@H](C)CO)C[C@@H]2C)cc1	/	8.0	/	75.9*[16.7 µM]	3.6	-0.9
CCCC(=O)N1CCC2(CC1)CN(C(=O)Nc1ccc(F)cc1)[C@H](CO)c1c2c2ccc(OC)cc2n1C	/	-2.1	/	/	-3.3	-3.2
Cc1cccc(COCC(CC(C)C)N2CCN(C(=O)c3ccc(C(F)(F)F)cc3)CCC2=O)c1 (stereo unspecified)	14.5	-9.7	11.7	82.9*	-4.5	-1.0
C[C@@H]1CN([C@H](C)CO)C(=O)Cc2cc(NC(=O)C3CC3)ccc2O[C@H]1CN(C)C(=O)Nc1ccc(F)cc1	/	0.0	/	/	-21.0	-2.4
O=C(c1cccc(F)c1)N1CC[C@@H]2[C@H](CO)Nc3ccc(-c4cccc(F)c4)cc3[C@@H]21	-1.3	12.1	-12.9	/	-9.6	0.6
COC(=O)[C@]12CCCCC=C1N(Cc1ccco1)C(=O)[C@H](CC(=O)NCCc1ccccc1OC)C2	8.0	/	-2.2	91.9*	3.2	-5.1
O=C(N(Cc1ccccc1)c1ccccn1)C12CC3CC(CC(C3)C1)C2	/	/	-1.5	122.1*	/	/
CCCCCc1cc(=O)oc2c(C(CCN3CCCCC3)c3ccc(OC)cc3)c(OC)cc(OC)c12 (stereo unspecified)	66.0*	/	1.1	16.3	8.4	-1.1
Cc1ccc(S(=O)(=O)Nc2ccc3c(c2)CC(=O)N([C@@H](C)CO)C[C@H](C)[C@H](CN(C)Cc2ccc(-c4ccccc4)cc2)O3)cc1	/	-0.4	5.8	14.6[16.7 µM]	5.0	7.9
CCCCc1nnc(NC(=O)CN(C)S(=O)(=O)c2ccc(C)cc2)s1	7.9	-14.5	/	-10.1	/	0.4
CN(C[C@@H](CC1CCCCC1)N(C[C@H](Cc1ccccc1)N(CCc1ccccc1)N=O)N=O)N=O	22.0	/	-11.5	83.6*	9.2	-1.0
